We go through 18 molecules from ChEMBL document CHEMBL4190402, “Development of a Novel Human Parathyroid Hormone Receptor 1 (hPTHR1) Agonist (CH5447240), a Potent and Orally Available Small Molecule for Treatment of Hypoparathyroidism” (J Med Chem, 2018).

The target of series [1] is T1, Parathyroid hormone/parathyroid hormone-related peptide receptor (Homo sapiens) (UniProt Q03431).
T1 sequence (whole entry): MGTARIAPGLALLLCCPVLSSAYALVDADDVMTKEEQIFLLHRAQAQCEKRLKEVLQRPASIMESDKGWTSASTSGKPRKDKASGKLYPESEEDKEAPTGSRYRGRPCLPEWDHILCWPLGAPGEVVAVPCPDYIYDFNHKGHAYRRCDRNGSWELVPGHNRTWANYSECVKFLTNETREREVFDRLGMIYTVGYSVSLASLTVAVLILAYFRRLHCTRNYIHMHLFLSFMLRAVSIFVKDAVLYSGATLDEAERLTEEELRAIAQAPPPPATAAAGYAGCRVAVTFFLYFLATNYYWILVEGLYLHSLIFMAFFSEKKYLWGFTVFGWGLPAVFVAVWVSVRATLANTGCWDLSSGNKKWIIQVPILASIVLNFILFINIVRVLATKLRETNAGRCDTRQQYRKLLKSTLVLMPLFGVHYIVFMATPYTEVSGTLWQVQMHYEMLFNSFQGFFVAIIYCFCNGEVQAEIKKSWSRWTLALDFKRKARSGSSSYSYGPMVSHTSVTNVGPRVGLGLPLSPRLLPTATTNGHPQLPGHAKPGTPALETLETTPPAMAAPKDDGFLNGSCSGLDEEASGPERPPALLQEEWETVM
Kind of series: Agonist activity at human PTHR1 expressed in HKRKB7 cells assessed as accumulation of intracellular cAMP at 1 mM after 20 mins by enzyme immunoassay relative to human PTH (1 to 34 residues). It is filed as functional, cell-based. The method, boiled down:
(§1)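 HKRK-B7 cells (LLC-PK1 stably expressing hPTHR1), 1.0 x 10^3 per well, seeded overnight, then exposed to serially diluted compound in McCoy's 5A with 2 mg/ml BSA, 1 mmol/l IBMX and 2 mmol/l HEPES for 20 min at 37°C. Cells washed, frozen, lysed in 50 mmol/l HCl, cAMP read by EIA.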

In another series the test system is LLC-PK1. Kind of series: Induction of cAMP production in porcine LLC-PK1 cells after 20 mins by enzyme immunoassay. In kind it is functional, cell-based. To be noted: Sus scrofa. The method, boiled down:
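Counter-screen on parent LLC-PK1 cells lacking hPTHR1. Conditions match the HKRK-B7 assay: 20 min at 37°C in IBMX-containing assay medium, then cAMP read by EIA.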

The target of series [2] is T1, Parathyroid hormone/parathyroid hormone-related peptide receptor (Homo sapiens). Kind of series: (§2) Agonist activity at human PTHR1 expressed in HKRKB7 cells assessed as accumulation of intracellular cAMP after 20 mins by enzyme immunoassay. In kind it is functional, cell-based. In outline: as §1
Series [3] addresses T2, Parathyroid hormone/parathyroid hormone-related peptide receptor (Homo sapiens, UniProt Q03431).
T2 sequence (Q03431 whole entry): T1 sequence (whole entry)
The series is described as §2. In kind it is functional, cell-based. The method, boiled down:
as §1

Series [4] is described as follows: Solubility of the compound in FaSSIF at 1 mM by HPLC-UV analysis. In kind it is physicochemical. Particulars: FaSSIF. In outline: (§3)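 A 1 mM DMSO stock (50 µL) was freeze-dried, then the residue taken up in 50 mM PBS pH 6.5 or FaSSIF pH 6.5. Sonicated 10 min, shaken 2 h, centrifuged, filtered. Filtrate concentration determined by HPLC-UV against each compound's calibration curve.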

The nature of series [5]: Solubility of the compound in PBS at pH 6.5 at 1 mM by HPLC-UV analysis. It is filed as physicochemical. Particulars: for solubility at 1000 µM: PBS, pH 6.5. In outline: as §3
The nature of series [6]: Intrinsic clearance in human liver microsomes assessed per mg protein at 1 uM after 30 mins in presence of NADPH by LC-MS/MS analysis. In kind it is ADME, microsome. Particulars: read-out: CLH.
The nature of series [7]: Intrinsic clearance in human liver microsomes assessed per mg protein at 1 uM after 30 mins in absence of NADPH by LC-MS/MS analysis. It is filed as ADME, microsome. To be noted: liver microsomes, read-out: CLH.

pEC50: −log10 of the molar value. Values after ≈ are worked out from the molar mass of the structure shown. Active and inactive are the calls of the source. The rule behind the calls is not given here. A value given as a limit tells only on which side of the number the result lay.

As to `C[C@H]1CC[C@H](C2=NC3(CCN(S(=O)(=O)c4cccc(Cl)c4)CC3)C(=O)N2)CC1`, the Activity in series [1] was 35%. In addition, in the series with LLC-PK1, the result was inactive.

Turning to `CC(=O)Nc1cc(C)c(CCS(=O)(=O)N2CCC3(CC2)N=C(C2CCCCC2)NC3=O)c(C)c1`, in series [2], the EC20 was 6.4 µM. Further, the pEC50 in series [3] was 4.59. Besides, the solubility at 1000 µM in series [4] amounted to 38 µg/mL (≈ 77.8 µM); in series [5], 8 µg/mL (≈ 16.4 µM). The microsomal CLint at 1 µM was 39 µL/min/mg in series [6] and 18 µL/min/mg in series [7]. In the series with LLC-PK1, the result was inactive.

With `O=C1NC(C2CCCCC2)=NC12CCN(S(=O)(=O)CCc1ccncc1)CC2`, the 20% effect concentration (EC20) in series [2] was greater than 1000 µM. For the same molecule, in the series on LLC-PK1, the outcome was inactive.

Consider `O=C1NC(C2CCCCC2)=NC12CCN(S(=O)(=O)c1cccc3ccccc13)CC2`, for which, in series [2], the EC20 is 220 µM. In addition, the outcome in the series with LLC-PK1 was inactive.

For `Cc1ccccc1CCS(=O)(=O)N1CCC2(CC1)N=C(C1CCCCC1)NC2=O`, the EC20 in series [2] is 30 µM. For the same molecule, the negative logarithm of the EC50 (pEC50) in series [3] was less than 3.00. Also, the solubility at 1000 µM came to 15 µg/mL (≈ 35.9 µM) in series [4] and 11 µg/mL (≈ 26.3 µM) in series [5]. The microsomal CLint at 1 µM in series [6] came out at 100 µL/min/mg. In addition, the result with LLC-PK1 was inactive.

Consider `O=C1NC(C2CCCCC2)=NC12CCN(S(=O)(=O)CCc1ccccc1)CC2`, for which the EC20 in series [2] amounted to 240 µM. Also, the outcome in the series with LLC-PK1 was inactive.

In the case of `O=C1NC(c2ccccc2)=NC12CCN(S(=O)(=O)c1cccc(Cl)c1)CC2`, the Activity in series [1] turned out to be 1.9%. The outcome with LLC-PK1 was inactive.

As to `O=C1NC(c2ccncc2)=NC12CCN(S(=O)(=O)c1cccc(Cl)c1)CC2`, in series [1], the Activity came to 1%. Further, the outcome in the series with LLC-PK1 was inactive.

As to `O=C(O)c1ccc(C2=NC3(CCN(S(=O)(=O)c4cccc(Cl)c4)CC3)C(=O)N2)cc1`, in series [1], the Activity was found to be 1.3%. Also, the outcome in the series on LLC-PK1 was inactive.

Turning to `CC(=O)Nc1ccc(CCS(=O)(=O)N2CCC3(CC2)N=C(C2CCCCC2)NC3=O)c(C)c1`, the EC20 in series [2] was 11 µM. The pEC50 in series [3] is 4.30. Moreover, the figures for the solubility at 1000 µM in series [4] and in series [5] were 400 µg/mL (≈ 843 µM) and 280 µg/mL (≈ 590 µM), respectively. Further, the microsomal CLint at 1 µM in series [6] came out at 46 µL/min/mg; in series [7], 33 µL/min/mg. For the same molecule, the outcome with LLC-PK1 was inactive.

Take `O=C1NC(C2CCCCC2)=NC12CCN(S(=O)(=O)CCc1cccc3ccccc13)CC2`: in series [2], the EC20 was 15 µM. The solubility at 1000 µM in series [4] is 3.1 µg/mL (≈ 6.83 µM). For the same molecule, the solubility entry in series [5] (buffer, pH 6.5, 1000 µM, BLD = below limit of detection) is listed as “Bld”. In addition, in series [6], the microsomal CLint at 1 µM came out at 300 µL/min/mg. In addition, the result with LLC-PK1 was inactive.

On to `O=C1NC(C2CCCCC2)=NC12CCN(S(=O)(=O)c1cccc(Cl)c1)CC2`, for which, in series [2], the EC20 was found to be 140 µM. In addition, the Activity in series [1] turned out to be 45%. Also, the outcome with LLC-PK1 was inactive.

Regarding `O=C1NC(c2ccc(Cl)cc2)=NC12CCN(S(=O)(=O)c1cccc(Cl)c1)CC2`, the Activity in series [1] stood at 22%. The outcome in the series on LLC-PK1 was inactive.

As to `O=C1NC(c2ccc(Cl)cc2Cl)=NC12CCN(S(=O)(=O)c1cccc(Cl)c1)CC2`, the EC20 in series [2] was 530 µM. The pEC50 in series [3] is less than 3.00. For the same molecule, in series [1], the Activity was found to be 23%. For the same molecule, the result in the series on LLC-PK1 was inactive.

Regarding `O=C1NC(C2CCCCC2)=NC12CCN(S(=O)(=O)Cc1ccccc1)CC2`, in series [2], the EC20 is greater than 1000 µM. The outcome in the series with LLC-PK1 was inactive.

With `O=C1NC(c2ccc(Cl)cc2Cl)=NC12CCN(S(=O)(=O)CCc1cccc3ccccc13)CC2`, in series [2], the EC20 is 150 µM. Further, the result in the series with LLC-PK1 was inactive.

Regarding `Cc1cc(N(C)C(N)=O)cc(C)c1CCS(=O)(=O)N1CCC2(CC1)N=C(C1CCCCC1)NC2=O`, in series [2], the EC20 stood at 8.1 µM. Also, the pEC50 in series [3] is 4.17. In addition, the values for the solubility at 1000 µM in series [4] and in series [5] were 450 µg/mL (≈ 893 µM) and 290 µg/mL (≈ 576 µM), respectively. The microsomal CLint at 1 µM in series [6] was found to be 23 µL/min/mg. Besides, in the series with LLC-PK1, the result was inactive.

As for `O=C1NC(c2ccccc2Cl)=NC12CCN(S(=O)(=O)c1cccc(Cl)c1)CC2`, in series [1], the Activity stood at 18%. Also, in the series on LLC-PK1, the result was inactive.
